Source: ChEMBL document CHEMBL1143367, “Therapeutic index of gramicidin S is strongly modulated by D-phenylalanine analogues at the beta-turn” (J Med Chem, 2009)
*1 amine or outer side, *2 acyl side, *3 side chain or, on linkers, in order; H or OH if unused. Where a SMILES comes first, the peptide text is derived from it. [ ]: non-standard residue; d: D form. X1 = O=C([C@H](N[*:1])C1c2ccccc2-c2ccccc21)[*:2]; d1Nal = N[C@H](Cc1cccc2ccccc12)C(=O)O; d2Nal = N[C@H](Cc1ccc2ccccc2c1)C(=O)O; dTic = O=C(O)[C@H]1Cc2ccccc2CN1; Orn = NCCC[C@H](N)C(=O)O

How the values were obtained:
Details in all cases: defibrinated sheep red blood cells, read-out: TI
[1] = Therapeutic index, ratio of HC50 for defibrinated sheep RBC to MIC50 for colistin-resistant Acinetobacter baumannii 19606R
How it was run: (§1)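 TI is HC50/MIC50. For HC50, defibrinated sheep erythrocytes were washed in Hank's medium with 20 mM glucose (pH 7.2), held at 2 × 10^7 cells/mL, and incubated 4 h at 37 °C with peptide in triplicate. After centrifugation, hemoglobin release was read at 550 nm.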

[2] = Therapeutic index, ratio of HC50 for defibrinated sheep RBC to MIC50 for Listeria monocytogenes CECT 4032; how it was run: as §1
[3] = Therapeutic index, ratio of HC50 for defibrinated sheep RBC to MIC50 for Staphylococcus aureus CECT 240; how it was run: as §1

| Compound | selectivity ratio [1] | selectivity ratio [2] | selectivity ratio [3] |
| --- | --- | --- | --- |
| CC(C)C[C@@H]1NC(=O)[C@H](CCCN)NC(=O)[C@H](C(C)C)NC(=O)[C@@H]2CCCN2C(=O)[C@@H](C2c3ccccc3-c3ccccc32)NC(=O)[C@H](CC(C)C)NC(=O)[C@H](CCCN)NC(=O)[C@H](C(C)C)NC(=O)[C@@H]2CCCN2C(=O)[C@@H](C2c3ccccc3-c3ccccc32)NC1=O (cyclo(L[X1]PV[Orn]L[X1]PV[Orn])) | > 0.1 | – | – |
| CC(C)C[C@@H]1NC(=O)[C@H](CCCN)NC(=O)[C@H](C(C)C)NC(=O)[C@@H]2CCCN2C(=O)[C@@H](Cc2cccc3ccccc23)NC(=O)[C@H](CC(C)C)NC(=O)[C@H](CCCN)NC(=O)[C@H](C(C)C)NC(=O)[C@@H]2CCCN2C(=O)[C@@H](Cc2cccc3ccccc23)NC1=O (cyclo(L[d1Nal]PV[Orn]L[d1Nal]PV[Orn])) | > 0.1 | – | – |
| CC(C)C[C@@H]1NC(=O)[C@H](CCCN)NC(=O)[C@H](C(C)C)NC(=O)[C@@H]2CCCN2C(=O)[C@@H](Cc2ccc3ccccc3c2)NC(=O)[C@H](CC(C)C)NC(=O)[C@H](CCCN)NC(=O)[C@H](C(C)C)NC(=O)[C@@H]2CCCN2C(=O)[C@@H](Cc2ccc3ccccc3c2)NC1=O (cyclo(L[d2Nal]PV[Orn]L[d2Nal]PV[Orn])) | > 0.2 | – | – |
| CC(C)C[C@@H]1NC(=O)[C@H](CCCN)NC(=O)[C@H](C(C)C)NC(=O)[C@@H]2CCCN2C(=O)[C@H]2Cc3ccccc3CN2C(=O)[C@H](CC(C)C)NC(=O)[C@H](CCCN)NC(=O)[C@H](C(C)C)NC(=O)[C@@H]2CCCN2C(=O)[C@H]2Cc3ccccc3CN2C1=O (cyclo(L[dTic]PV[Orn]L[dTic]PV[Orn])) | – | > 6 | > 10.2 |
